Screening data: PubChem, The Scripps Research Institute Molecular Screening Center
SIAE inh: human SIAE inhibition, primary screen | SIAE FP-Rh probe binding, fluorescence polarization | inhibition, % at 9.66 µM | actives 0.69% (n = 370,000) | AID 1053197;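 active = inhibition above a cutoff: mean of compounds within the control limits plus 3 SD of those, cut at about 17% in these data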;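 also: 0% = plate median of compound wells and 100% = probe without SIAE protein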
TCR-CD3 inh: human TCR-CD3 binding inhibition; TAMRA-labeled TCR probe fluorescence, biochemical; inhibition, % at 9.4 µM; actives 0.37% (n = 360,000); AID 651800; in the data active = inhibition above about 19%;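 also: recombinant mutant TCR 2C K166C tagged with TAMRA read by polarization; 0% = receptor in buffer alone and 100% = receptor with positive control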
HTRA1 inh: HTRA1 (human) protease inhibition; recombinant HTRA1, FP-rhodamine activity-based probe, fluorescence polarization; inhibition, % at 5.96 µM; actives 0.5% (n = 340,000); in the data active = inhibition above about 36%;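 also: 0% = enzyme with DMSO and 100% = wells lacking enzyme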
pPAFAH FP inh: pPAFAH (human) enzyme inhibition. AID 463082. inhibition, % at 3.39 µM. recombinant pPAFAH, FP-rhodamine probe fluorescence polarization. actives 1.5% (n = 330,000);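 active = inhibition above the mean inhibition across the screen plus 3 SD, cut at about 25% in these data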;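 also: inhibitors block binding of the rhodamine activity-based probe so polarization drops; 0% = enzyme with DMSO and 100% = wells lacking pPAFAH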
Target sequence (Q13093 whole entry, looked up): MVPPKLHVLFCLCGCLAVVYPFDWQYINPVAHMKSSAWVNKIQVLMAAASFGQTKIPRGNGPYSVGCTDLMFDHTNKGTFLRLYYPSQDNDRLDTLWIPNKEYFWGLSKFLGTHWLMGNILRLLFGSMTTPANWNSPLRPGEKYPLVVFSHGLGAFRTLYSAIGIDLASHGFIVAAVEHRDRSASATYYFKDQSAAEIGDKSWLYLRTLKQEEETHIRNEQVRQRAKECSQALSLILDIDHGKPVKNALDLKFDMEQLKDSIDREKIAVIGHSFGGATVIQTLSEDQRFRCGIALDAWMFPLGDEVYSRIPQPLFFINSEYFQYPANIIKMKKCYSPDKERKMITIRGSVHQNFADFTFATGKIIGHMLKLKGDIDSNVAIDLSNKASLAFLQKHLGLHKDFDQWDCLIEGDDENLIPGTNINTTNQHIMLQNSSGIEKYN
mABHD4 FP: inhibits mouse alpha/beta hydrolase domain 4; Q8VD66; purified mABHD4, FP-Rh probe fluorescence polarization; inhibition, % at 8.92 µM; actives 0.54% (n = 370,000);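 active = inhibition exceeding the mean over every tested compound plus 3 SD, cut at about 30% in these data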;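 also: 0% = plate median of compound wells and 100% = S159A mutant with DMSO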
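assay system = mABHD4 protein | compound dosing = single nominal dose of 8.92 µM, 0.89% DMSO final | read-out basis = percent inhibition of probe binding, normalized to plate controls | schedule = Enzyme–compound pre-incubation 45 min, then probe 60 min, both 25 °C | detection = fluorescence polarization, excitation 525 nm, emission 598 nm, BODIPY TMR filters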
Numbers without * were called inactive; · = no result given. The list is not random: actives were taken first. Their share in the collection is about 2.3%.

SMILES | SIAE inh | TCR-CD3 inh | HTRA1 inh | pPAFAH FP inh | mABHD4 FP
COCCCN1C(=O)[C@H](CC(=O)N2CCN(C(=O)c3ccco3)CC2)[C@]2(C(=O)OC)CCCCC=C12 | 0.8 | · | · | · | -3.8
CN=c1scc(-c2cccs2)n1/N=C/c1ccccc1O | 9.5 | 12.7 | -5.7 | 5.6 | 3.0
CN1/C(=C\C(=O)COC(=O)c2ccc(O)c(O)c2)C(C)(C)c2ccccc21 | -30.1 | -4.1 | · | 32.4* | -13.3
CC(C)Sc1oc(-c2ccco2)nc1S(=O)(=O)c1ccc(F)cc1 | 2.7 | -1.7 | -12.4 | 25.5* | 0.9
Cc1nn(-c2ccccc2C(=O)O)c(=O)c2ccccc12 | -6.2 | -7.8 | 5.0 | 5.5 | 0.9
COC(=O)/C=c1/sc2nc3ccccc3n2c1=O | -0.2 | -0.2 | 1.9 | 4.7 | -9.8
O=C(NNC(=S)NC(=O)c1ccccc1)c1cccnc1 | -1.7 | 9.4 | 0.5 | -3.0 | 6.9
COc1ccc(C(=O)NCc2ccccc2CN2CCCC2)cc1S(=O)(=O)Nc1ccc(C)cc1 | -2.8 | 2.8 | -11.3 | 25.1* | -3.3
O=C(O)/C=C/C(=O)Nc1ccc(C(=O)c2ccccc2)cc1 | 0.2 | 0.7 | 8.8 | 1.0 | 1.8
COc1cc(C(=O)C(=O)N2CCN(c3ccccc3)CC2)cc2ccccc12 | -3.0 | -3.5 | · | · | -20.6
O=C(CSCc1cc(=O)[nH][nH]1)Nc1ccc(F)cc1 | 0.6 | -2.1 | 0.0 | 4.5 | 6.8
COc1ccc(CNC(=O)Nc2nc(C(N)Cc3ccc(C(F)(F)F)cc3)cs2)cc1 (stereo not drawn) | 4.3 | -0.6 | · | · | 9.1
O=C(c1ccco1)N1CCN(C(=O)c2cc(-c3ccncc3)nc3ccc(Br)cc23)CC1 | -11.7 | -0.1 | 1.3 | -1.0 | -10.2
Cc1cccc(NS(=O)(=O)c2csc(C(N)=O)c2)c1C | -11.8 | 0.3 | -3.1 | 26.8* | 7.9
CCOc1ccc(C(=O)CSc2nnc3ccccn23)cc1 | 5.4 | -2.4 | -3.7 | 4.4 | 4.6
O=C1NC[C@@H](CCCCN2CCN(Cc3ccccc3)C(=O)C2=O)N(CC2CCCCC2)C1=O | 10.9 | 0.4 | · | · | -9.6
CN(C)c1nc(OCCNC(=O)Nc2ccc(Cl)cc2)nc(N(C)C)n1 | 3.6 | 1.6 | 14.7 | 25.5* | -2.6
CNC(=O)OCc1ncn(-c2ccccc2)c1COC(=O)NC | 4.0 | 9.2 | · | · | 0.9
Cn1c(=O)c(=O)n(C)c2cc(S(=O)(=O)N3CCN(Cc4ccc5c(c4)OCO5)CC3)ccc21 | 2.6 | · | · | · | 2.3
CN(CC(=O)Nc1ccc(F)cc1)C(=O)Cc1ccsc1 | 3.2 | -5.5 | 8.4 | 0.9 | -3.7
CCCCOC(=O)Nc1nnc(CCc2ccccc2)s1 | -4.3 | -6.7 | -6.0 | 26.4* | 6.0
Cc1ccc(-n2nnnc2SCCNS(=O)(=O)c2ccccc2)cc1C | -1.3 | -1.5 | -27.8 | 29.0* | -9.0
COc1cc(CNc2ccc3[nH]c(=O)[nH]c3c2)ccc1OCc1ccc(F)cc1Cl | 6.9 | 3.2 | 5.9 | · | 10.2
CCc1ccc2c(c1)NC(=O)C2(C)Cc1ccc(F)cc1 (stereo not drawn) | -4.5 | 4.0 | · | · | 23.9
NC(=O)/C(=C/c1ccco1)C(N)=S | 2.5 | 5.0 | -0.8 | 25.8* | 12.0
SMILES | SIAE inh | TCR-CD3 inh | HTRA1 inh | pPAFAH FP inh | mABHD4 FP
CCCCNC(=O)C(NC(=O)c1cnc(C)cn1)C(=O)c1ccccc1 (stereo not drawn) | -2.8 | 0.2 | · | · | 7.5
CCN(Cc1cn(Cc2ccccc2)nn1)S(=O)(=O)c1ccc(N2CCCC2)cc1Br | 0.4 | · | · | · | -0.5
C[C@@H]1/C=C/CC(=O)N[C@H](c2ccccc2)[C@H](C)/C=C/CC(=O)N[C@@H]1c1ccccc1 | 0.6 | · | · | · | -3.7
CCOC(=O)[C@]12CCCC3=C1N(CCC3)C(=O)[C@@H](CC(=O)NCCCCc1ccccc1)C2 | 6.3 | · | · | · | 5.0
CC(C)(C)OC(=O)NCCCC1=CC2=CC(=O)C(C)(OC(=O)c3ccc(Cl)nc3)C(=O)C2=CO1 (stereo not drawn) | · | · | · | 40.4* | ·
CCOc1cc(C2Nc3cccc4cccc(c34)N2)ccc1O | · | · | 37.2* | 5.7 | ·
Cc1ccc(S(=O)(=O)N(C)C)cc1NC(=O)COC(=O)CCC1CCCCC1 | 1.4 | 0.4 | -10.5 | 33.3* | -0.5
CC(=O)c1cc(-c2ccc(Oc3ccccc3)cc2)c(=O)n2c1CCC2 | -1.1 | · | · | · | -2.0
Cc1ccccc1Cn1c(NC2CCCC2)nc2c1c(=O)[nH]c(=O)n2C | 2.0 | 0.4 | 2.7 | 32.8* | 2.0
COc1cccc(C(=O)Nc2ccc3nc(N4CCN(c5ncccn5)CC4)cc(C)c3c2)c1OC | · | · | · | 82.0* | ·
Cc1cc(C)cc(NC(=O)C2(C(=O)C3CC3)CC(c3ccccc3C(F)(F)F)=NO2)c1 (stereo not drawn) | -1.1 | · | · | · | -10.7
CCN(C(=O)COc1cc(=O)n(CC)c2ccccc12)c1cccc(Cl)c1 | 7.7 | 2.9 | -2.9 | 26.6* | -5.3
Cc1ccc(NC(=O)c2cc(-c3ccco3)nc3ccccc23)cc1S(=O)(=O)N1CCOCC1 | -7.3 | -6.5 | -0.9 | 26.8* | 3.9
CCn1nc(NS(=O)(=O)c2cccc3nonc23)c2cc3ccc(C)cc3nc21 | · | · | 8.2 | 9.6 | ·
CSc1ccc(C2C(C#N)=C(N)Oc3c2ccc(=O)c2c(C)oc(C)c32)cc1 (stereo not drawn) | 5.9 | 1.5 | 36.0 | 31.2* | 18.8
CCN(CC)C(=O)[C@H]1CC(CC(=O)NC/C=C(\C)CCC=C(C)C)C(=O)N2CCc3c([nH]c4ccc(OC)cc34)[C@]12C (stereo partly drawn) | 11.1 | -4.0 | -11.7 | 26.5* | 2.8
CC(C)CCN1C(=O)c2ccccc2C1c1nnnn1-c1ccc2c(c1)OCCO2 (stereo not drawn) | 0.1 | 5.6 | · | · | 0.9
CN(C)c1ccc(N=Cc2ccco2)cc1 | · | · | 54.6* | 27.7* | ·
CCn1c(CSc2nnc(-c3cccnc3)n2-c2ccccc2C)nc2cc(C(=O)O)ccc21 | · | · | · | 42.4* | ·
CC(C)(C)c1ccc(-c2cn(C[C@H](Cc3ccccc3)n3c(=O)c4ccccc4n3Cc3ccccc3)nn2)cc1 | -5.4 | · | · | · | 3.4
Cc1ccc(CS(=O)(=O)Cc2ccc(C(=O)NCc3ccco3)o2)cc1 | 8.2 | 3.8 | -1.2 | 33.9* | -3.5
CCOC(=O)N1CCN(C(=O)C[C@H]2C[C@@]3(C(=O)OC)C(=C[C@H](C4CCCC4)O[C@@H]3C)N(Cc3ccco3)C2=O)CC1 | -2.6 | · | · | · | -1.2
CCn1c(=O)cc(OCC(=O)N(C)c2ccccc2F)c2ccccc21 | -10.8 | -11.6 | -10.8 | 0.0 | -14.2
O=S(=O)(Nc1cc(Sc2cccc3cccnc23)c(O)c2ccccc12)c1ccc(F)cc1 | 9.9 | -2.7 | · | 34.2* | 37.7*
N#Cc1c(SCC(=O)Nc2ccccc2C(F)(F)F)sc2c(O)cc(=O)[nH]c12 | -7.1 | 10.3 | -20.6 | 27.3* | -27.7
Cc1ccc(NC(=O)COC(=O)Cc2csc(-c3cccc(F)c3)n2)cc1C | 4.8 | 0.0 | -9.9 | 26.8* | 2.1
Cc1cc(C)n(-c2ccc(C(=O)OCC(=O)NCc3ccc(F)cc3)cc2)n1 | 1.1 | 5.0 | -0.8 | 28.0* | -2.0
O=C1CC[C@@H](OCc2ccccc2)CCN1CC[C@H](Sc1ccccc1)c1ccccc1 | -3.8 | 4.3 | -45.2 | 31.8* | -1.9
COC(=O)C1=C(C)N(Cc2cccc(C(F)(F)F)c2)C(=NCc2cc(OC)c(OC)c(OC)c2)NC1c1ccc(F)cc1 (stereo not drawn) | -0.8 | 5.7 | · | · | 7.8
